Screening results deposited in PubChem BioAssay by several laboratories.
Yeast growth inh: chemicals that inhibit yeast BB579 growth in restrictive medium (lifespan-shortening candidates); inhibition, % at 10 µM; S. cerevisiae BB579 growth, OD615, 48 h; AID 804; 140,000 compounds, 0.51% hits;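 active = inhibition above a set limit, 3 SD over the mean compound inhibition, cut at about 44% in these data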
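controls = amphotericin B 10 µg/mL, positive | assay system = DeaD yeast strain BB579 | schedule = 48 h compound exposure at 30 °C after 4 h preincubation | detection = OD615 turbidity measurement | medium = restrictive CSMM-D medium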
WT yeast gro inh: growth inhibition of WT yeast, mitochondrial fusion screen | 190,000 compounds, 2.1% hits | mitochondrial fusion phenotypic screen, WT strain | inhibition, % at 10 µM; in the data active = inhibition above about 58%; tested in S. cerevisiae
DAT uptake mod: human DAT dopamine uptake with cocaine, either direction; 110,000 compounds, 1.3% hits; LLC-PK1 hDAT cells, [14C]-dopamine uptake with cocaine IC80; actives deviate in either direction; Q01959; B-score at 10 µM;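 active = Z score or B-score, a plate-position-corrected score, falls beyond the plate's 99.7% confidence bounds, in either direction; inactive = both scores lie inside the 99.7% bounds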;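 note: scored against the spread of the other compound wells on the same plate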
Target sequence (Q01959 whole entry, looked up): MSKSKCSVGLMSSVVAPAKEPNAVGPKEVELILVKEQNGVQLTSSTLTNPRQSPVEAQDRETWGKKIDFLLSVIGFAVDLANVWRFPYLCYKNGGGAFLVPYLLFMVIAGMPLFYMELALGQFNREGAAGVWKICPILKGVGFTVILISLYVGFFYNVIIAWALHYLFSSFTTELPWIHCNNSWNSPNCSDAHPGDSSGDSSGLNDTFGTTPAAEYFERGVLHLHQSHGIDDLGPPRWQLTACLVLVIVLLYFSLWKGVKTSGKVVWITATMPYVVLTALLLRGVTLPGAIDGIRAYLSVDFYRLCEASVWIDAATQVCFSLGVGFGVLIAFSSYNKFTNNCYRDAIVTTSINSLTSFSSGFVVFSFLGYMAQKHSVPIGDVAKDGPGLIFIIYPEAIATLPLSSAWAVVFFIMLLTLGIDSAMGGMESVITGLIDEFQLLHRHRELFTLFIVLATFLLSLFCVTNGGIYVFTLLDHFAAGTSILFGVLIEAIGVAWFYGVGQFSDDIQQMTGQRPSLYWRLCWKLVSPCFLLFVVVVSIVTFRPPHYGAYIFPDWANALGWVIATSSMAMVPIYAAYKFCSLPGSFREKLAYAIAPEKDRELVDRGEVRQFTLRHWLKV
Yeast life ext: extends the lifespan of yeast. S. cerevisiae growth with nicotinamide, OD615; deaD strain in restrictive glucose medium. inhibition of the nicotinamide effect, % at 10 µM. 130,000 compounds, 0.68% hits. AID 775;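 active = inhibition above a set limit, placed 3 SD over the median of all compounds, cut at about 26% in these data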;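 note: 0% = nicotinamide-treated wells and 100% = cells grown without nicotinamide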
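Test system: DeaD-strain S. cerevisiae / Buffer or medium: restrictive glucose medium / Also added: nicotinamide 1.5 mM / Doses: one concentration, 10 µM, DMSO 0.25% / Schedule: 48 h at 30 °C / Signal: OD615 measurement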
Measles CPE: protection of cells from measles virus | 140,000 compounds, 1.5% hits | protection (pct of control), % at 4 µM | Measles virus-infected cells, CPE protection, absorbance; in the data active = protection mostly above about 24%, no sharp cut-off; inactive = mostly below about 26%
RAM inhibit: inhibitors of the yeast RAM network. S. cerevisiae dse1pr::URA3 reporter, 5-FOA growth OD615, 2 d; analog-sensitive cbk1-as2 kinase mutant strain. inhibition, % at 50 µM. 190,000 compounds, 1.8% hits. AID 868;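 active = inhibition above a set limit, 3 SD over mean compound inhibition, cut at about 8.4% in these data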;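 note: 0% = DMSO-only wells with no growth and 100% = 10 µM 1-NA-PP1 full growth; inhibition rescues growth on 5-FOA so higher OD means more RAM inhibition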
RAM 5-FOA: RAM network inhibitors in efflux-deficient yeast; shares compounds with RAM inhibit; S. cerevisiae efflux-deficient reporter strain, 5-FOA growth OD615, 2 days; max inhibition, %; 1,200 tested, under 10 active; call rule not given here;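 note: plate controls were vehicle for no effect and reference inhibitor for full effect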
An asterisk follows results filed as active; nt = no result shown. Sampled rows, rich in hits. Any-hit rate of the full collection: about 6.1%.

SMILES	Yeast growth inh	WT yeast gro inh	DAT uptake mod	Yeast life ext	Measles CPE	RAM inhibit	RAM 5-FOA
Nc1nc(CN2CCN(c3cccc(Cl)c3)CC2)nc(N2CCCc3ccccc32)n1	-46.2	44.8	0.0256	-0.8	11.4	1.2	nt
CC(NC(=O)c1ccc(F)cc1)c1ccc2c(c1)CCCC2 (stereo not given)	-9.6	5.7	0.231	5.2	3.3	2.7	nt
O=C(NCCc1c[nH]c2ccccc12)C(=O)Nc1ccccc1	nt	0.9	0.00761	nt	nt	1.6	nt
COn1c(SCc2ccccc2)nc2ccccc2c1=O	-8.2	42.7	-1.36	-23.8	14.0	12.3*	4.7
O=c1[nH]cnc2c1sc1nc(-c3ccccc3)c3c(c12)CCCC3	-31.4	6.6	nt	-0.6	13.2	3.0	nt
COc1ccccc1C1(CCNS(=O)(=O)c2ccc(C)cc2)CCOC(C(C)C)C1 (stereo not given)	-33.0	59.1*	nt	2.5	10.7	13.2*	3.4
CC(=O)Nc1ccc(-c2cc(-c3ccc(NC(C)=O)cc3)nc(-c3ccc(NC(C)=O)cc3)n2)cc1	-62.9	6.1	nt	8.0	18.1	11.8*	4.7
N#CC(C#N)=C(Nc1ccc(F)cc1)SCc1cccc(Br)c1	-72.6	80.3	nt	5.5	9.2	13.8*	2.7
CCOC(=O)c1sc(NC(=O)c2cc(-c3ccccc3)nc3ccccc23)c(C#N)c1C	-28.0	50.8	-0.23	-2.9	5.5	3.4	nt
C=CCN1C(=O)C(Cc2ccc(C)cc2)S/C1=N/N=C/c1ccco1 (stereo not given)	-39.7	-12.8	0.207	3.8	4.5	14.1*	1.6
CCc1cc(C(=O)N=Nc2c(O)[nH]c3c(Br)cc(Br)cc23)c2ccccc2n1	-35.3	28.1	nt	-5.3	27.6	5.2	nt
COc1ccc(-c2nc3ccccc3c(=O)n2CCOc2ccccc2C)cc1	-55.5	-2.5	nt	11.1	19.8	21.0*	7.1
CCCCN(CC(=O)NCc1ccc(Cl)cc1)S(=O)(=O)c1ccc2c(c1)OCCO2	-59.4	23.6	nt	11.3	2.2	13.3*	3.3
Cc1cc2oc(=O)cc(Cn3ncc(Cl)c(Cl)c3=O)c2cc1Cl	nt	-1.1	nt	nt	nt	3.1	nt
CN(c1ccccc1)c1ccc(/C=N/NC(=O)CC#N)cc1	-12.2	-8.5	nt	-3.3	3.1	1.6	nt
Cc1ccc(O)c(N=Nc2ccccc2)n1	nt	nt	0.812	nt	nt	nt	nt
O=S(=O)(c1ccc(F)cc1)n1ccc(-c2cccc(OCc3ccc(Cl)cc3Cl)c2)n1	-55.6	4.4	0.0431	-6.3	2.7	11.5*	1.9
CCOC(=O)c1nnc(-c2ccc(C)cc2)nc1Oc1ccccc1Cl	-48.2	2.0	-0.139	-3.4	7.5	0.9	nt
Cc1ccc(S(=O)(=O)c2nc(Nc3ccccc3)sc2Cl)cc1	-29.4	78.8*	nt	-7.3	6.7	13.1*	2.2
Cc1ccccc1OCC(=O)OCC(=O)c1ccc(-c2ccccc2)cc1	-36.9	-15.6	nt	10.5	11.3	14.2*	3.6
COc1ccccc1N(CC(O)COc1c(C)cc(C)cc1C)S(=O)(=O)c1ccccc1 (stereo not given)	-31.0	61.3*	nt	6.9	1.6	11.8*	5.5
Cc1ccc(Cc2nnc3n(-c4cccc(C)c4)nc(C(=O)c4ccccc4)n3c2=O)cc1	-15.4	14.8	1.47	nt	19.6	14.7*	2.2
Cc1ccc(Cn2c(=N)c(C(=O)NCc3ccco3)cc3c(=O)n4ccccc4nc32)cc1	-21.1	15.5	nt	-4.3	6.5	-0.6	nt
Cc1ccc(-n2c(SCC(=O)Nc3cccc(S(=O)(=O)NC4=NCCCCC4)c3)nc3ccccc3c2=O)cc1C	-35.8	-2.3	nt	3.8	8.3	11.6*	2.0
Cc1cc(CNC(=O)c2cc(COc3c(F)cccc3F)on2)nn1C	nt	-1.5	nt	nt	nt	3.7	nt
SMILES	Yeast growth inh	WT yeast gro inh	DAT uptake mod	Yeast life ext	Measles CPE	RAM inhibit	RAM 5-FOA
C=CCn1c(SCc2cc(C(C)=O)ccc2OCC)nc2ccccc2c1=O	-32.5	-14.4	nt	4.9	0.1	16.1*	3.1
CCOC(=O)C=Nc1c(N)n(C)c(=O)n(C)c1=O	-24.2	3.3	nt	6.6	2.3	1.6	nt
O=C(C1CC1)N(Cc1ccco1)c1nc(-c2ccccc2)cs1	-13.4	35.8	-0.524	-15.6	7.8	12.1*	3.4
Cc1ccc(C2=NN(Cc3nnc(-c4ccccc4)o3)C(=O)SC2)cc1	-6.5	1.2	nt	6.2	4.1	12.1*	3.0
COc1ccc2o/c(=N/NC(=S)Nc3ccccc3)c(C(N)=O)cc2c1	-20.6	-13.9	nt	1.4	13.9	3.1	nt
Cc1ccc(C2=[N+]([O-])C3(CCCCC/C3=N\O)N(O)C2(C)C)o1 (stereo not given)	-22.9	9.1	-0.197	-1.0	32.5	1.4	nt
CN(C)c1ccc(N/C(=N\S(=O)(=O)c2cccs2)c2ccccc2)cc1	-31.4	2.0	nt	6.0	4.4	0.1	nt
CCO/C=C1\C(=O)N(c2ccccc2)C(=O)c2ccccc21	-45.8	-3.5	-0.261	-13.0	2.7	0.7	nt
Cc1cccc(/C=C2\Oc3cc(OS(C)(=O)=O)ccc3C2=O)c1	-37.2	26.0	nt	-6.3	8.7	12.1*	3.8
Cc1cccc(/C=C\c2nc3ccccc3c(=O)[nH]2)c1	-46.3	-3.5	nt	-6.8	9.5	11.5*	1.6
CCOc1cc(CN2CCN(C(=O)c3ccco3)CC2)ccc1OC	-22.5	5.5	-0.373	-11.6	22.1	0.1	nt
O=C(c1ccc(S(=O)(=O)N2CCOCC2)cc1)N(c1cccc(Cl)c1)C1C=CS(=O)(=O)C1 (stereo not given)	nt	4.2	nt	nt	nt	1.3	nt
O=C(/C=C/c1ccc(-c2ccccc2[N+](=O)[O-])o1)c1ccc(Br)cc1	-20.2	21.1	0.61	-2.0	5.5	11.9*	2.5
Cc1cc(C)c2nc3nc(C)c(C)cc3c(N)c2c1	nt	33.0	nt	nt	nt	0.4	nt
CCn1cc(C(=O)OCC(=O)c2ccccc2)c(=O)c2ccc(C)nc21	nt	-6.5	nt	nt	nt	17.5*	1.5
COc1ccc(-c2nc3ccccc3c(=O)n2CCOc2ccc(C)cc2C)cc1	-25.9	4.6	nt	6.6	5.7	14.8*	6.2
C=CCN1C(=O)C(Cc2cccc(C)c2)SC1=Nc1ccc(C(=O)O)cc1 (stereo not given)	-54.0	-4.0	0.496	-0.8	0.8	14.6*	1.3
CCOC(=O)C1CCN(S(=O)(=O)c2c(C)[nH]c(=O)[nH]c2=O)CC1	-30.2	-8.2	-0.503	-12.4	4.8	-0.1	nt
O=C(CSc1nc2ccccc2c(=O)n1CCC(=O)N1CCCCC1)NCc1ccccc1	-14.6	-6.3	0.327	25.1	38.3	18.3*	1.8
COc1cc(/C=C/C(=O)OCC(=O)Nc2ccccc2Sc2ccc(Cl)cc2)ccc1O	-38.9	37.5	nt	-2.3	2.3	15.2*	4.2
Cc1ccc(NC2=C(N3CCCCC3)C(=O)c3ccccc3C2=O)cc1	18.0	-6.6	0.486	-7.3	9.5	0.7	nt
Cc1cccc(N(C)C(=S)Oc2ccc3ccccc3c2)c1	-59.4	62.2*	0.0551	9.3	39.2	11.6*	3.0
